ChEMBL document CHEMBL2176920, “Structure-based selectivity optimization of piperidine-pteridine derivatives as potent Leishmania pteridine reductase inhibitors” (J Med Chem, 2012)
In brackets after ≈: the same amount, converted by molar mass. Activity calls are given as the source filed them. The rule behind the calls is not given here.

Tests used:
Thymidylate synthase [1] = target: T1, Thymidylate synthase (Homo sapiens, UniProt P04818); assay: Inhibition of human TS by spectrophotometric analysis
Target sequence in this assay (P04818 whole entry): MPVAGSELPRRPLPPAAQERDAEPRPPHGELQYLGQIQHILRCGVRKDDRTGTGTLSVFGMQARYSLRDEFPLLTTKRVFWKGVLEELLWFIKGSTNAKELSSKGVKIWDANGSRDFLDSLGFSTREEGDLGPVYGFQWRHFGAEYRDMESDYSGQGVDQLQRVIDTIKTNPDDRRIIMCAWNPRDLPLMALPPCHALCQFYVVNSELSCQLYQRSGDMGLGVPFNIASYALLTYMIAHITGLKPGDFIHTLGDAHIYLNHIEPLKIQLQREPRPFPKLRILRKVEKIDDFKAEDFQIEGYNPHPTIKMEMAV

Leishmania mexicana [2] = assay: Antiparasitic activity against Leishmania mexicana promastigotes assessed as parasite growth at 50 ug/mL; type: functional
Outline: (§1)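 Promastigotes grown from 10^5 parasites/mL and harvested in exponential phase at 2 × 10^7/mL. For the assay they were plated at 10^6 cells/mL in 96-well format, so cells were leaving exponential phase for stationary phase. Compound was given at 50 μg/mL alone or together with pyrimethamine at 30 μg/mL. Percent growth inhibition was compared between the single agent and the combination.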

Leishmania major = assay: Antiparasitic activity against Leishmania major promastigotes assessed as parasite growth at 50 ug/mL; type: functional; outline: as §1
MRC5 = assay: Toxicity against human MRC5 cells assessed as growth inhibition at 50 ug/mL; type: cell-based
Outline: (§2)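 MRC-5 human fibroblasts were grown at 37 °C, 5% CO2, in DMEM with 10% heat-inactivated FBS and extra glutamine. Cells were seeded so that control wells were confluent after 72 h of incubation with compound. Alamar Blue optical density was the read-out. Values are mean ± SD of three independent experiments.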

Leishmania mexicana [3] = assay: Inhibition of pteridine reductase in Leishmania mexicana promastigote assessed as increase in pyrimethamine-induced growth inhibition by measuring parasite growth at 50 ug/mL; design: scale not given: the % may be the effect or the level left
Outline: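 Promastigotes plated at 10^6 cells/mL, leaving exponential and entering stationary phase. Exposed to compound at 50 μg/mL alone or together with pyrimethamine at 30 μg/mL. Percent growth inhibition with compound alone compared with that of each compound plus PYR.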

[4] = Toxicity against human MRC5 cells assessed as growth inhibition; type: cell-based; settings: read-out: ED50 (the source's name); outline: as §2
[5] = Toxicity against human MRC5 cells assessed as growth inhibition at 100 ug/mL; type: cell-based; settings: read-out: GI; outline: as §2
[6] = target: T2, Dihydrofolate reductase (Homo sapiens) (UniProt P00374); assay: Inhibition of human DHFR at 30 uM by spectrophotometric analysis
T2 sequence (whole entry): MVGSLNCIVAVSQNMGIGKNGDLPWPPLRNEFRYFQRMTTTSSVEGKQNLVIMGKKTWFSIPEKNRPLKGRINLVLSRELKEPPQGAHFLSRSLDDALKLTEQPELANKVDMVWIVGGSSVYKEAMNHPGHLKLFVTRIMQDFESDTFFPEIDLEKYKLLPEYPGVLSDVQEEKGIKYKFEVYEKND
Outline: (§3)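 Purified human enzymes screened in continuous spectrophotometric assays. DMSO was kept below the level affecting activity: under 5% for hDHFR and under 8% for hTS.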

Thymidylate synthase [7] = target: T1, Thymidylate synthase; assay: Inhibition of human TS at 30 uM by spectrophotometric analysis; outline: as §3
Target sequence in this assay (P04818 2-313 limits assumed): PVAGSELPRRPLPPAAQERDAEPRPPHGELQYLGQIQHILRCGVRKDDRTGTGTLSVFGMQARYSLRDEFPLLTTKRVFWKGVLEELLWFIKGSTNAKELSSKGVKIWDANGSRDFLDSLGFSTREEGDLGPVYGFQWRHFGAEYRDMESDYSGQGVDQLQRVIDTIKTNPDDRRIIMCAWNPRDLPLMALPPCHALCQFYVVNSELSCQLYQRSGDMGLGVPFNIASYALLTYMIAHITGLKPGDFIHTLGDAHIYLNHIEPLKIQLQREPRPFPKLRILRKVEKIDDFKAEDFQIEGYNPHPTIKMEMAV

[8] = target: T3, Pteridine reductase 1 (Leishmania major) (UniProt Q01782)
T3 sequence (whole entry): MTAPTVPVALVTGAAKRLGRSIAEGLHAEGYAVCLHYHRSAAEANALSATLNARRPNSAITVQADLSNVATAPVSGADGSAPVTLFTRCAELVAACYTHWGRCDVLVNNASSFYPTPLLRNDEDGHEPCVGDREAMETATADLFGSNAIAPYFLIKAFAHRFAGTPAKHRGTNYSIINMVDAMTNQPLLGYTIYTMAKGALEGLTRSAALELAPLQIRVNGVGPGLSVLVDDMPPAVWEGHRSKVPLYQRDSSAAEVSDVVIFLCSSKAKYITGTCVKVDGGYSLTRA

Leishmania mexicana [9] = assay: Inhibition of pteridine reductase in Leishmania mexicana promastigote assessed as increase in pyrimethamine cytotoxicity by Chou-Talalay method
Leishmania mexicana [10] = assay: Inhibition of pteridine reductase in Leishmania mexicana promastigote assessed as reduction in cell survival upon H2O2 exposure at ED50 after 48 hrs at 28 degC relative to control
Outline: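 L. mexicana promastigotes plated at 10^5 cells/mL and pretreated with compound for 48 h at 28 °C. Then diluted to 2 × 10^4 cells/mL and exposed to increasing H2O2 concentrations for 45 min. Surviving motile parasites counted on a Neubauer grid. Compound-treated, non-H2O2 sample taken as 100%; compared against untreated H2O2-exposed series.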

Thymidylate synthase [11] = target: T1, Thymidylate synthase; assay: Inhibition of human TS at 50 uM by spectrophotometric analysis; outline: as §3
Target sequence in this assay (P04818 2-313 limits assumed): as the sequence (P04818 2-313 limits assumed) above

Dihydrofolate reductase = target: T4, Dihydrofolate reductase (Homo sapiens, UniProt P00374); assay: Inhibition of human DHFR by spectrophotometric analysis
T4 sequence (P00374 whole entry): T2 sequence (whole entry)

Thymidylate synthase [12] = target: T1, Thymidylate synthase; assay: Inhibition of human TS at 15 uM by spectrophotometric analysis; outline: as §3
Target sequence in this assay (P04818 2-313 limits assumed): as the sequence (P04818 2-313 limits assumed) above

| Compound | Activity (Leishmania mexicana [2]) | Activity (Leishmania major) | Activity (Leishmania mexicana [3]) | GI50 [4] | inhibition [6] | inhibition (Thymidylate synthase [7]) | inhibition (Thymidylate synthase [12]) | other results |
| --- | --- | --- | --- | --- | --- | --- | --- | --- |
| COC(=O)C1CCN(C(=O)c2ccc(N(CCO)Cc3cnc4nc(N)nc(N)c4n3)cc2)CC1 | 100.1% | 122.2% | 12.9% |  |  |  |  | Ki (Thymidylate synthase [1]; read-out: Ki): 64 µM; Activity (MRC5): Non-toxic |
| CCc1nc(N)nc(N)c1-c1ccc(Cl)cc1 [PYRIMETHAMINE] | 102.5% | 68% |  | 16.2 µg/mL (≈ 65.1 µM) |  |  |  |  |
| CCOC(=O)CN(Cc1cnc2nc(N)nc(N)c2n1)c1ccc(C(=O)N2CCC(C(=O)OC)CC2)cc1 | 102.3% | 100.8% | 21.9% |  | inactive | inactive |  | inhibition at 100 ug/mL [5]: 28% |
| COC(=O)C1CCN(C(=O)c2ccc(NCc3cnc4nc(N)nc(N)c4n3)cn2)CC1 | 95.6% | 103.4% | 17.6% |  | inactive |  |  | FICI [8]: 0.8; fractional inhibitory concentration index (FICI) (Leishmania mexicana [9]): 1.51; inhibition (Leishmania mexicana [10]): Active; Activity (MRC5): Non-toxic; inhibition (Thymidylate synthase [11]): inactive |
| COC(=O)C1CCN(C(=O)c2ccc(NCc3cnc4nc(N)nc(N)c4n3)cc2)CC1 | 111.6% | 99.6% | 24.4% | 23.4 µg/mL (≈ 53.6 µM) |  |  |  | FICI [8]: 0.75; Ki (Thymidylate synthase [1]): Not Active; fractional inhibitory concentration index (FICI) (Leishmania mexicana [9]): 2.05; inhibition (Leishmania mexicana [10]): Active; Ki (Dihydrofolate reductase): 10 µM |
| COC(=O)C1CCN(C(=O)c2ccc(N(C)Cc3cnc4nc(N)nc(N)c4n3)cc2)CC1 |  |  |  |  |  |  | inactive |  |
| Nc1nc(N)c2nc(CNc3ccc(C(=O)N4CCC(C(=O)O)CC4)cc3)cnc2n1 |  |  |  |  |  |  | inactive |  |
| NC(=O)C1CCN(C(=O)c2ccc(NCc3cnc4nc(N)nc(N)c4n3)cc2)CC1 | 88.5% | 121.2% | 15.7% | 51 µg/mL (≈ 121 µM) |  |  | inactive |  |
| CCc1cc(C(=O)N2CCC(C(=O)OC)CC2)ccc1NCc1cnc2nc(N)nc(N)c2n1 | 90.6% | 104.2% | 19.6% | 21.8 µg/mL (≈ 46.9 µM) | inactive | inactive |  |  |
| CCc1ccc(NCc2cnc3nc(N)nc(N)c3n2)cc1C(=O)N1CCC(C(=O)OC)CC1 |  |  |  |  |  | inactive |  | Ki (Dihydrofolate reductase): 4.68 µM |
